Activity calls are given as the source filed them. No cut-off for these calls is given here.
Columns and labels:
[1] = tested on: Trypanosoma cruzi; experiment: Antitrypanosomal activity against Trypanosoma cruzi Tulahuen at 50 ug/mL by beta-galactosidase assay; type: functional, organism-based
Outline: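 A transgenic T. cruzi expressing β-galactosidase (Tulahuen strain, clone C4) was used. Growth of the intracellular stage was read from cleavage of the colorimetric substrate chlorophenol red-β-D-galactoside. Compounds tested at 50 µg/mL.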

[2] = tested on: Leishmania mexicana; experiment: Antileishmanial activity against Leishmania mexicana WHO-MOHM/B2/82/BELZ promastigote at 40 ug/mL by XTT assay; type: functional, organism-based
Outline: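 Promastigotes of L. mexicana (WHO-MOHM/B2/82/BELZ), cultured by established protocols, in a colorimetric growth assay; read-out is reduction of the tetrazolium salt XTT to a water-soluble formazan. Compounds tested at 40 µg/mL.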

[3] = tested on: Vero; experiment: Cytotoxicity against african green monkey Vero cells after 4 hrs by MTT assay; type: cell-based; conditions: Chlorocebus sabaeus
[4] = tested on: Plasmodium falciparum; experiment: Antiplasmodial activity against chloroquine-resistant Plasmodium falciparum W2; type: functional, organism-based

Compound | Activity [1] | Activity [2] | IC50 [3] [µM] | IC50 [4] [µM]
CC(=O)OC[C@@H]1O[C@@H](Oc2c(-c3cc(O)c(O)c(O)c3)oc3cc(O)cc(O)c3c2=O)[C@H](O)[C@H]1OC(C)=O | inactive | inactive | 456 | –
O=C(Oc1cc(O)cc2oc(-c3ccc(O)c(O)c3)c(O[C@@H]3O[C@@H](CO)[C@H](O)[C@H]3O)c(=O)c12)c1cc(O)c(O)c(O)c1 | inactive | inactive | 86.5 | 14.5
Oc1cc(O)c2c(c1)O[C@H](c1ccc(O)c(O)c1)[C@H](O)C2 [(-)-EPICATECHIN] | – | – | 184 | > 50
O=c1c(O[C@@H]2O[C@@H](CO)[C@H](O)[C@H]2O)c(-c2cc(O)c(O)c(O)c2)oc2cc(O)cc(O)c12 | inactive | inactive | – | 27.8
CC(=O)O[C@@H]1[C@@H](O)[C@H](Oc2c(-c3cc(O)c(O)c(O)c3)oc3cc(O)cc(O)c3c2=O)O[C@H]1CO | inactive | inactive | – | –

Reference: ChEMBL document CHEMBL1157951, “Weakly antimalarial flavonol arabinofuranosides from Calycolpus warszewiczianus” (J Nat Prod, 2006)
